Reference: the RNAGym collection of RNA variant scans (doi:10.1002/anie.201605470)

B1: Osa-1-4 twister ribozyme (parent)
chain: CCGCCUAACACUGCCAAUGCCGGUCCCAAGCCCGGAUAAAAGUGGAGGGGGCGG

Variants of: B1
Assay: self-cleavage, relative activity (ratio to wild type); higher = more cleavage; co-transcriptional
Procedure, shortened: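 A DNA template was synthesised for a 54-nucleotide twister ribozyme from Oryza sativa, with 97 % wild-type base and 1 % of each other base at each of the 48 positions downstream of the cleavage site. The ribozyme cleaved itself co-transcriptionally during 2 h of in vitro transcription at 37 °C. Reverse transcription with a template-switching oligonucleotide, PCR amplification and deep sequencing followed, and cleavage status came from reads with or without upstream sequence. Relative activity is the fraction cleaved normalised to wild type.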

Variant	self-cleavage
A16U G30C	0.04
A16U G30A	0.03
A16U G30U	0.03
A16U C11G	0.55
A16U C11U	0.8
A16U C11A	0.64
A17C A7C	0.08
A17C A7U	0.06
A17C A7G	0.1
A17C G47C	0.05
A17C G47A	0.07
A16U C26A	0.03
A16U C26G	0.11
A16U C26U	0.9
A16G U43G	0.62
A16G U43C	0.53
A16G U43A	0.89
A16U A29U	0.11
A16U A29C	0.04
A16U A29G	0.18
A17C C20A	0.58
A17C C20U	0.78
A17C C20G	0.1
A17C G19U	0.04

Variant	self-cleavage
A17C G19A	0.06
A17C G19C	0.04
A16U C20A	0.69
A16U C20U	0.89
A16U C20G	0.15
A16U A8G	0.62
A16U A8U	0.35
A16U A8C	0.06
A17C C27G	0.03
A17C C27U	0.06
A17C C27A	0.06
A16G G53A	0.91
A16G G53C	0.16
A16G G53U	0.71
A16G C26G	0.13
A16G C26U	0.93
A16G C26A	0.08
A16G G47C	0.2
A16G G47A	0.6
A16G G47U	0.49
A16U G47A	0.24
A16U G47C	0.08
A16U G47U	0.2
A16U G49U	0.11

Variant	self-cleavage
A16U G49A	0.11
A16U G49C	0.06
A16U G23C	0.06
A16U G23U	0.09
A16U G23A	0.49
A16U G51U	0.39
A16U G51A	0.64
A16U G51C	0.16
A16U G48U	0.06
A16U G48A	0.08
A16U G48C	0.07
A17C C9U	0.1
A17C C9G	0.12
A17C C9A	0.08
A17C C33U	0.16
A17C C33G	0.04
A17C C33A	0.05
A17C C14G	0.25
A17C C14A	0.1
A17C C14U	0.64
A17C G34U	0.26
A17C G34C	0.14
A17C G34A	0.34
A17C G30U	0.03

Variant	self-cleavage
A17C G30A	0.04
A17C G30C	0.03
A17C G22U	0.06
A17C G22A	0.21
A17C G22C	0.05
A16G U12C	0.53
A16G U12A	0.97
A16G U12G	0.55
A16G G22U	0.82
A16G G22C	0.19
A16G G22A	1
A16G G44U	0.95
A16G G44C	0.96
A16G G44A	0.96
A16G G49A	0.27
A16G G49C	0.08
A16G G49U	0.3
A16U C9U	0.62
A16U C9A	0.42
A16U C9G	0.91
A16G C21U	0.98
A16G C21A	0.8
A16G C21G	0.12
A16G C25A	0.24

Variant	self-cleavage
A16G C25U	0.94
A16G C25G	0.16
A16U C21A	0.66
A16U C21G	0.05
A16U C21U	0.95
A16G C33A	0.26
A16G C33U	0.87
A16G C33G	0.08
A16G U37G	1.02
A16G U37C	1.03
A16G U37A	0.87
A16G U24C	0.58
A16G U24A	0.48
A16G U24G	0.04
A17C A46G	0.05
A17C A46C	0.05
A17C A46U	0.05
A16G G51C	0.22
A16G G51U	0.46
A16G G51A	0.82
A16U A46U	0.05
A16U A46G	0.05
A16U A46C	0.07
A17C A40C	0.06

Variant	self-cleavage
A17C A40U	0.16
A17C A40G	0.28
A16G G45C	0.08
A16G G45A	0.55
A16G G45U	0.19
A16U A38C	1
A16U A38U	1.05
A16U A38G	0.94
A16U	0.97
A16G G13A	0.2
A16G G13C	0.02
A16G G13U	0.04
A16U U18C	0.87
A16U U18A	0.89
A16U U18G	0.66
A16U U37G	1
A16U U37C	1.06
A16U U37A	0.83
A17C A28G	0.05
A17C A28U	0.29
A17C A28C	0.6
A16U G53U	0.4
A16U G53C	0.1
A16U G53A	0.85

Variant	self-cleavage
A16U G35C	0.17
A16U G35A	0.76
A16U G35U	0.82
A16U G34C	0.51
A16U G34U	0.67
A16U G34A	0.73
A17C C26U	0.19
A17C C26G	0.07
A17C C26A	0.03
A17C C52A	0.87
A17C C52U	0.78
A17C C52G	0.9
A16U C32G	0.11
A16U C32A	0.08
A16U C32U	0.13
A17C A36U	0.66
A17C A36C	0.21
A17C A36G	0.75
A17C A38C	0.71
A17C A38G	0.78
A17C A38U	0.66
A17C A29U	0.04
A17C A29G	0.05
